Laboratory results from ChEMBL document CHEMBL1944585, “Design, synthesis, and evaluation of thiol-activated sources of sulfur dioxide (SO₂) as antimycobacterial agents” (J Med Chem, 2012).
In brackets after ≈: the same amount, converted by molar mass. Activity calls are given as the source filed them. The calls are words filed in the database; no cut-off is given here.

What was measured:
[1] = Prodrug activation of compound assessed as sulphur dioxide formation at 100 uM after 30 mins in phosphate buffer at pH 7.4 by pararosaniline-based colorimetric assay in presence of cysteine; settings: pH 7.4, 0.5 h
Procedure, shortened: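 Sulfite detection: 900 μL p-rosaniline dye plus 50 μL saturated HgCl2 plus 50 μL sample, kept in the dark 15 min until violet colour developed, then absorbance read.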

[2] = system: Mycobacterium tuberculosis; test: Antimycobacterial activity against Mycobacterium tuberculosis H37Rv by ten-fold serial dilution method; assay type: functional
Procedure, shortened: (§1)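 Agar dilution: ten-fold serial dilutions incorporated into Middlebrook 7H11 agar with OADC. Inoculum from fresh 7H11 slants, adjusted to 1 mg mL−1 wet weight in 0.05% Tween 80 saline, diluted 10−2 (approx. 10^7 cfu mL−1); 5 μL spotted per tube. 37 °C, read at 28 days. MIC = lowest concentration giving complete growth inhibition.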

[3] = Prodrug activation of compound assessed as sulphur dioxide formation at 100 uM after 4 hrs in phosphate buffer at pH 7.4 by pararosaniline-based colorimetric assay in presence of cysteine; settings: pH 7.4, 4 h
[4] = system: Mycobacterium tuberculosis; test: Antimycobacterial activity against Mycobacterium tuberculosis H37Rv assessed as growth inhibition at 100 ug/ml by ten-fold serial dilution method; assay type: functional, organism-based; procedure, shortened: as §1
[5] = Selectivity index, ratio of IC50 for HEK293 cells to MIC for Mycobacterium tuberculosis H37Rv; assay type: functional
[6] = system: Mycobacterium tuberculosis; test: Antimycobacterial activity against Mycobacterium tuberculosis H37Rv assessed as growth inhibition at 2 ug/ml by ten-fold serial dilution method in presence of cysteine; assay type: functional, organism-based
Procedure, shortened: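 Test material was a cysteine mixture in pH 7.4 buffer, taken about 2 h after mixing and tested at 2 μg mL−1. Run on 7H11-OADC agar against H37Rv: inoculum approx. 10^7 cfu mL−1, 5 μL spotted, 37 °C, read at 28 days for complete growth inhibition.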

HEK293 = test: Cytotoxicity against human HEK293 cells after 72 hrs by XTT assay; assay type: cell-based; settings: HEK293, 72 h

Compound | Drug degradation [1] [µM] | MIC [2] [µM] | MIC99 [2] [µg/mL] | Drug degradation [3] | growth inhibition (GI) [4] | Selectivity Index [5] | growth inhibition (GI) [6] | IC50 (HEK293) [µM]
CN1CCN(S(=O)(=O)c2ccc([N+](=O)[O-])cc2[N+](=O)[O-])CC1 | 88 | 38 (≈ 12.6 µg/mL) | 12.5 (≈ 37.8 µM) | – | – | – | – | –
O=[N+]([O-])c1ccc(Cl)c([N+](=O)[O-])c1 [DINITROCHLOROBENZENE] | 0 | 30.8 (≈ 6.24 µg/mL) | 6.25 (≈ 30.9 µM) | – | – | – | – | –
CCCN(Cc1ccccc1)S(=O)(=O)c1ccc([N+](=O)[O-])cc1[N+](=O)[O-] | 88 | 8.25 (≈ 3.13 µg/mL) | 3.13 (≈ 8.25 µM) | – | – | – | – | –
O=S(=O)(NCc1ccccc1)c1ccccc1 | 0 | > 100 | > 50 | Not Active | – | – | – | –
O=[N+]([O-])c1ccc(S(=O)(=O)Nc2ccccc2)c([N+](=O)[O-])c1 | 55 | 9.7 (≈ 3.14 µg/mL) | 3.13 (≈ 9.68 µM) | – | – | – | – | –
CN(Cc1ccccc1)S(=O)(=O)c1ccc([N+](=O)[O-])cc1[N+](=O)[O-] | 100 | 1.1 (≈ 0.386 µg/mL) | 0.4 (≈ 1.14 µM) | – | – | – | – | –
COC(=O)C(C)NS(=O)(=O)c1ccc([N+](=O)[O-])cc1[N+](=O)[O-] (stereo unspecified) | 93 | 18.7 (≈ 6.23 µg/mL) | 6.25 (≈ 18.8 µM) | – | – | – | – | –
O=[N+]([O-])c1ccc(S(=O)(=O)NCc2ccccc2)cc1 | 0 | > 100 | > 50 | Not Active | – | – | – | –
CS(=O)(=O)NCc1ccccc1 | 0 | > 100 | > 50 | Not Active | – | – | – | –
O=[N+]([O-])c1ccccc1S(=O)(=O)NCc1ccccc1 | 0 | > 100 | > 50 | Not Active | – | – | – | –
CNCc1ccccc1 [N-BENZYLMETHYLAMINE] | – | > 250 | > 100 | – | inactive | – | – | –
COc1ccc(NS(=O)(=O)c2ccc([N+](=O)[O-])cc2[N+](=O)[O-])cc1 | 79.5 | 4.4 (≈ 1.55 µg/mL) | 1.56 (≈ 4.42 µM) | – | – | – | – | –
COC(=O)C1CCCN1S(=O)(=O)c1ccc([N+](=O)[O-])cc1[N+](=O)[O-] (stereo unspecified) | 83 | 35 (≈ 12.6 µg/mL) | 12.5 (≈ 34.8 µM) | – | – | – | – | –
O=[N+]([O-])c1ccc(S(=O)(=O)Nc2cccc(F)c2)c([N+](=O)[O-])c1 | 24 | 73 (≈ 24.9 µg/mL) | 25 (≈ 73.3 µM) | – | – | – | – | –
O=[N+]([O-])c1ccc(S(=O)(=O)N2CCOCC2)c([N+](=O)[O-])c1 | 96 | 19.6 (≈ 6.22 µg/mL) | 6.25 (≈ 19.7 µM) | – | – | – | – | –
O=[N+]([O-])c1ccc(NCc2ccccc2)c([N+](=O)[O-])c1 | 0 | > 250 | > 100 | – | – | – | – | –
NNC(=O)c1ccncc1 [ISONIAZID] | – | 0.37 (≈ 0.0507 µg/mL) | 0.05 (≈ 0.365 µM) | – | – | – | – | –
O=[N+]([O-])c1ccc(S(=O)(=O)N2CCCCC2)c([N+](=O)[O-])c1 | 91 | 2.5 (≈ 0.788 µg/mL) | 0.78 (≈ 2.47 µM) | – | – | – | – | –
O=S([O-])[O-].[Na+].[Na+] | – | – | – | – | inactive | – | – | –
NCc1ccccc1 [BENZYLAMINE] | – | > 250 | > 100 | – | – | – | – | –
O=[N+]([O-])c1ccc(S(=O)(=O)NCc2ccccc2)c([N+](=O)[O-])c1 | 100 | 0.15 (≈ 0.0506 µg/mL) | 0.05 (≈ 0.148 µM) | – | – | 47 | inactive | 7
